Bioassay records: PubChem BioAssay, several laboratories
PABP1 MLLE inh: inhibitors of PABP1 MLLE–PAM2 peptide binding, primary screen, biochemical, fluorescence polarization, FITC-PAM2, GST-MLLE; Polyadenylate-binding protein 1 (Homo sapiens), P11940; inhibition, % at 20 µM; actives 0.36% (n = 360,000); in the data active = inhibition above about 35%, passing the limit was not always enough
Target sequence (P11940 whole entry, looked up): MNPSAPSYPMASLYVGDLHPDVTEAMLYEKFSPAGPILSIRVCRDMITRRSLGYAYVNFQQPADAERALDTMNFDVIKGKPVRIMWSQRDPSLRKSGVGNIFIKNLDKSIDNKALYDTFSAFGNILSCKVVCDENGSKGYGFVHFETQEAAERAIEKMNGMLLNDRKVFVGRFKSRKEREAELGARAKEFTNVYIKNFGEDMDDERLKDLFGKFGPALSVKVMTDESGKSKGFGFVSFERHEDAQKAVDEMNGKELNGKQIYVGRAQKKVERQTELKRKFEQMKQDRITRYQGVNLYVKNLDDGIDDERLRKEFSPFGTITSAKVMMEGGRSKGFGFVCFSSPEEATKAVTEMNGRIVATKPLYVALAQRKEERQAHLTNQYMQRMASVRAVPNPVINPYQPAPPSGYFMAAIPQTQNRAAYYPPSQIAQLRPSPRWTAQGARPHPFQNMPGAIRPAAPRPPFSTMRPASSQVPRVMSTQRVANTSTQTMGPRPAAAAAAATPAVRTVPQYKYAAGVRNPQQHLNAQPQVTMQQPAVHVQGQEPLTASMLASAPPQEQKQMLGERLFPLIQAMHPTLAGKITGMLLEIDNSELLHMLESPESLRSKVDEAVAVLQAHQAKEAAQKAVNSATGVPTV
PABP polyA inh: PABP poly(A) RNA binding inhibitors, primary screen, biochemical, fluorescence polarization, uHTS; calls only at 35 µM; Polyadenylate-binding protein 1 (Homo sapiens), P11940; actives 1% (n = 290,000);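 note: calls also rest on retests at 20 µM and on dose response follow-up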
VIM-2 inhibitor: VIM-2 metallo-beta-lactamase inhibitors, primary screen, biochemical, epi-absorbance readout, Pseudomonas aeruginosa enzyme. purified VIM-2, nitrocefin hydrolysis, epi-absorbance fluorescence. inhibition, % at 5.6 µM. actives 0.89% (n = 290,000);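 active = inhibition above the mean of all tested compounds plus 3 SD, cutoff set per screening run, cut at about 7.5% in these data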;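 note: red hydrolysis product quenches plate fluorescence so inhibitors raise well fluorescence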
eIF4H inh: human eIF4H binding inhibitors, primary screen, translation initiation inhibitor project, biochemical, uHTS, fluorescence polarization; Eukaryotic translation initiation factor 4H (Homo sapiens), Q15056; eIF4H fluorescence polarization binding assay; inhibition, % at 35 µM; actives 0.94% (n = 290,000); AID 2012, 2009;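 note: calls also rest on retests at 20 µM and on dose response follow-up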
IMP-1 inhibitor: IMP-1 metallo-beta-lactamase inhibitors, primary screen, biochemical, epi-absorbance readout, Pseudomonas aeruginosa enzyme; metallo-beta-lactamase IMP-1 (Pseudomonas aeruginosa); purified IMP-1, nitrocefin hydrolysis, epi-absorbance fluorescence; inhibition, % at 5.6 µM; actives 0.45% (n = 290,000); AID 1556, 2009;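 active = inhibition above the mean plus 3 SD of all compounds in the same screening run, cut at about 4.5% in these data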
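System: purified IMP-1 / Input: IMP-1 dispensed at 0.2 nM / Medium: 50 mM HEPES pH 7.1, 50 µM ZnSO4, 0.05% Brij 35 / Timing: 15 min enzyme–compound preincubation, then 25 min nitrocefin reaction, 25 °C / Technique: plate fluorescence quenching by hydrolysis product, ex 480/em 530 nm / Repeats: singlicate testing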
A number is an active result; n = inactive; u = inconclusive; x = no result shown; + = active, no number. Only some compounds are listed: those with a hit (about 2.2% of all), similar ones and a draw of the others. Unless noted, the rule behind the calls is not given here.

SMILES | PABP1 MLLE inh | PABP polyA inh | VIM-2 inhibitor | eIF4H inh | IMP-1 inhibitor
CC1CN(S(=O)(=O)c2cccc(C(=O)OCc3cc(=O)oc4cc(O)ccc34)c2)CC(C)O1 (stereo unspecified) | n | n | n | n | n
CC1(C)Cc2c(c(N3CCOCC3)nc3sc4c(NN)ncnc4c23)CS1 | n | n | n | n | 12
COc1ccc(C(N)CCc2ccc(C)o2)cc1 (stereo unspecified) | n | + | n | n | n
CCc1ccc(NC(=O)COC(=O)CC2CCCC2)cc1 | n | x | x | x | x
O=C(O)CCCNc1cc(N2CCN(C(=O)c3ccco3)CC2)c2noc3c2c1C(=O)c1ccccc1-3 | n | u | n | u | 8.2
CNC(=O)Cn1ncc2c(C)n(Cc3ccc(C)cc3)c(C)c2c1=O | n | n | n | n | n
CCC1(C)CC(C(N)=S)CCO1 (stereo unspecified) | n | n | n | n | 5.3
CCCCN(Cc1ccco1)C(=O)c1cc2c(=O)[nH]c3ccc(C)cc3c2s1 | n | n | n | n | n
O=S(=O)(NCCc1cccs1)c1ccc(Br)cc1 | n | n | n | n | 5.5
CNc1ccc(Cl)cc1C(N)=O | n | + | n | n | n
OC(c1ccc(F)cc1)c1nc(-c2ccc(F)c(Cl)c2)cs1 (stereo unspecified) | n | x | x | x | x
Cc1ccc(-c2[nH]nc3c2C(C)C(C#N)=C(N)O3)cc1 (stereo unspecified) | n | n | n | 9.9 | n
Cc1nn2c(NCc3ccccn3)cc(C(C)C)nc2c1-c1ccccc1 | n | n | n | n | n
O=C(N/N=C/C=C/c1ccco1)/C(=C/c1ccccc1)NC(=O)c1ccccc1 | n | + | n | 51 | n
CN1CCN(c2ccc(NC(=O)c3cc([N+](=O)[O-])ccc3N3CCOCC3)cc2)CC1 | n | n | 12 | n | n
c1cc(-c2ccsc2)n2ccnc2c1 | n | x | x | x | x
Cc1noc(C)c1-c1nc(CS(=O)(=O)c2ccc(F)cc2)no1 | n | n | n | n | n
O=C(Nc1sc2c(c1C(=O)O)CCCC2)C(=O)N1CCOCC1 | n | n | n | n | n
COc1ccc(N2Cc3ccc(C(=O)N/N=C\c4ccc(O)cc4O)cc3C2)cc1 | x | n | n | 65 | n
Nc1ncnc2c1ncn2[C@@H]1O[C@H](COP(=O)(O)O)[C@@H](O)[C@H]1O | n | n | n | n | n
COc1ccccc1-c1cc(=O)c2c(O)ccc([N+](=O)[O-])c2o1 | n | n | x | n | x
Cc1cccc(C)c1Nc1nnc(SCC(=O)NCc2cccs2)s1 | n | n | n | n | n
CC1C=CC(C)C(C(=O)O)C1C(=O)O (stereo unspecified) | n | n | n | n | 23
CCCn1c(C(C)Nc2nc(-c3ccc(C)cc3)cs2)nc2ccccc21 (stereo unspecified) | n | n | n | n | n
Oc1c(Cl)cc(Cl)cc1CNc1ccc(Br)cn1 | n | n | n | n | 6.1
SMILES | PABP1 MLLE inh | PABP polyA inh | VIM-2 inhibitor | eIF4H inh | IMP-1 inhibitor
C[C@@H]1CN([C@H](C)CO)C(=O)c2cc(NC(=O)Nc3ccc4c(c3)OCO4)ccc2O[C@H]1CN(C)Cc1ccncc1 | n | x | x | x | x
COc1ccc(N2C(=O)CC(SCCc3nc4ccccc4[nH]3)C2=O)cc1 (stereo unspecified) | 40 | n | n | n | n
COc1ccc(NC(=O)/C(C#N)=C/C=C/c2ccco2)cc1 | n | + | n | n | n
O=C(Cc1cccs1)N/N=C/C(Cl)=C/c1ccccc1 | n | n | n | n | n
CCc1ccnc(NS(=O)(=O)c2ccc3c(c2)CCO3)c1 | n | n | n | n | n
CCOc1ccc(-n2c(=O)c3sccc3n(CC(=O)NCCc3ccc(OC)c(OC)c3)c2=O)cc1 | n | n | n | n | n
CC(=O)NC(=S)Nc1ccccc1C(=O)Nc1ccccc1 | n | n | n | n | 28
O=C(O)c1ccc2[nH]c3c(c2c1)CSCC3 | n | n | n | 56 | n
Cn1nnc(NC(=O)c2ccc3ccccc3c2)n1 | n | n | n | n | n
CCN(CC)c1ccc(N=Cc2ccc([N+](=O)[O-])o2)cc1 | n | + | n | 72 | n
O=C(N[C@@H](Cc1ccccc1)C(=O)NC1CC1)c1ccc(Cl)cc1 | n | n | n | n | n
O=C(O)c1cccc(S(=O)(=O)Nc2ccc3c(c2)OCO3)c1 | 38 | n | n | n | n
CC1(C)Cc2c(c(-c3ccco3)nc3sc4c(NCCCO)ncnc4c23)CO1 | n | n | n | n | 9.3
CCOC(=O)c1nc(-c2ccc(OC)c(OC)c2)no1 | n | n | n | n | n
COc1ccc(Cl)cc1Nc1cc(C)nc2ncnn12 | n | x | x | x | x
Cc1oc2c(C)c3oc(=O)c(CCC(=O)O)c(C)c3cc2c1-c1ccccc1 | n | n | n | n | n
C=CCNC(=S)N/N=C(\C)c1cccc(OC)c1 | 40 | n | n | n | n
COc1ccc(CCNC(=O)c2cc3c(=O)n4cccc(C)c4nc3n(Cc3ccncc3)c2=N)cc1 | x | n | x | n | x
COC/C=C/C1=CC2=CC(=O)C(C)(OC(=O)c3cnc4ccccc4n3)C(=O)C2=CN1C1CCCCC1 (stereo unspecified) | x | n | n | n | n
CCCCCC(=O)N1CC2(CC(c3cccc(NC(=O)[C@@H]4CCC(=O)N4)c3)=NO2)C[C@@H]1C(N)=O (stereo partly specified) | n | n | x | n | x
COC(=O)c1cc(NCc2ccccc2F)ccc1N1CCOCC1 | n | n | n | n | 15
O=C(O)CCCN1C(=O)/C(=C/c2ccc(-c3nc4ccccc4s3)o2)SC1=S | n | + | n | u | n
C1CC2CN(c3nc4nonc4nc3N3CCSCC3)CCN2C1 (stereo unspecified) | 52 | n | n | n | n
Oc1cc(-n2cccn2)c(O)cc1-n1cccn1 | 47 | n | n | n | n
CCn1c(C)nc2cc(C(=O)NNC(=S)NC(=O)c3ccccc3)ccc21 | n | + | n | n | n
SMILES | PABP1 MLLE inh | PABP polyA inh | VIM-2 inhibitor | eIF4H inh | IMP-1 inhibitor
COCC(C)n1c(SCC(=O)NC(=O)Nc2ccc3c(c2)OCCO3)nc2ccccc2c1=O (stereo unspecified) | n | n | n | n | 5.5
CC(=O)Nc1sc(/C(C#N)=C\c2cccc(Cl)c2)nc1-c1ccc(C)cc1 | n | + | n | 127 | n
CCOC(=O)c1ccc(NC(=O)c2nc[nH]c2C(=O)N(C)CCO)cc1 | n | x | x | x | x
COc1ccc(C2=CC3=C(Br)C(=O)C(C)(OC(=O)C4CCCC4)C(=O)C3=CO2)cc1 (stereo unspecified) | n | u | x | u | x
NC(=O)C1(N2CCCCC2)CCN(c2ccc3nnc(-c4ccccc4)n3n2)CC1 | n | n | n | n | n
Cc1ccc(S(=O)(=O)N2C[C@H]3[C@H]4C(=O)N(c5ccccc5)C(=O)[C@H]4CC(=O)[C@H]3[C@@H]2c2cccc3ccccc23)cc1 | n | x | x | x | x
O=C(O)CC1(CC(=O)N2CCOCC2)CCCC1 | n | n | n | n | n
CCOC(=O)Cc1csc(NC(=O)/C=C/c2ccc(Br)o2)n1 | n | n | n | n | n
